Source: ChEMBL document CHEMBL1144887, “Indanylidenes. 1. Design and synthesis of (E)-2-(4,6-difluoro-1-indanylidene)acetamide, a potent, centrally acting muscle relaxant with antiinflammatory and analgesic activity” (J Med Chem, 2003)

What was measured:
Type in all cases: functional
Rattus norvegicus [1] = experiment: Percent inhibition for analgesic activity by trypsin-induced hyperalgesia assay at 20 mg/kg by oral administration in rats.
How it was run: (§1)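 Rat trypsin-induced hyperalgesia (mild analgesia). Percent inhibition at a single oral dose of 20 mg/kg. Each compound tested two or three times; average variation approximately 5%.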

Rattus norvegicus [2] = experiment: Effective dose required for analgesic activity by trypsin-induced hyperalgesia assay at 20 mg/kg by oral administration in rats
How it was run: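 Rat trypsin-induced hyperalgesia (mild analgesia) with oral dosing. ED50 reported in mg/kg po. Each compound tested two or three times; average variation approximately 5%.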

Mus musculus [3] = experiment: (§2) Percent effect profile muscle relaxation at 100 mg/kg by intraperitoneal administration in mouse using Straub-tail (ST) assay; conditions: ip
How it was run: (§3)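 Mouse morphine-induced Straub tail assay, scoring inhibition of sacro-coccygeus dorsalis contraction. Single ip dose of 100 mg/kg; percent effect reported. Compounds above 50% inhibition were then tested orally.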

Rattus norvegicus [4] = experiment: Antiinflammatory activity in edema by Carrageenan pleurisy assay by oral administration at 20 mg/kg.
How it was run: (§4)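 Rat carrageenan pleurisy, 3 h. Single oral dose of 20 mg/kg, with separate read-outs for pleural cell counts and edema as percent inhibition. Each compound tested two or three times; average variation approximately 10%.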

Rattus norvegicus [5] = experiment: Antiinflammatory activity in cells by Carrageenan pleurisy assay by oral administration at 20 mg/kg.; how it was run: as §4
Mus musculus [6] = experiment: Effective dose required for muscle relaxation by oral administration in mouse using Straub-tail (ST) assay.
How it was run: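 Mouse morphine-induced Straub tail assay, scoring inhibition of sacro-coccygeus dorsalis contraction. Dosed ip or po, generally at a minimum of three doses with N = 6 animals per dose group.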

Mus musculus [7] = experiment: as §2; conditions: ip; how it was run: as §3; remark: listed apart in the source
Mus musculus [8] = species: Mus musculus; experiment: Ratio of rotarod to Straub-tail activity, which indicates the dose exhibiting muscle relaxant activity versus that producing sedation.
How it was run: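 Ratio of rotorod ED50 (po) to Straub tail ED50 (po), both measured in mice with oral dosing. Indicates separation between the muscle-relaxant dose and the sedating dose.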

Mus musculus [9] = experiment: Sedation caused by oral administration was estimated using rotarod (RR) assay.
How it was run: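 Mouse rotorod test for sedation, oral dosing, generally at a minimum of three doses with N = 6 animals per dose group.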

Rattus norvegicus [10] = experiment: Percent inhibition for analgesic activity by trypsin-induced hyperalgesia assay at 20 mg/kg by oral administration in rats; how it was run: as §1

Structure (SMILES) | inhibition in vivo at 20 mg/kg (Rattus norvegicus [1]) [%] | ED50 (Rattus norvegicus [2]) [mg/kg] | inhibition in vivo at 100 mg/kg (Mus musculus [3]) [%] | inhibition in vivo at 20 mg/kg (Rattus norvegicus [4]) [%] | inhibition in vivo at 20 mg/kg (Rattus norvegicus [5]) [%] | ED50 (Mus musculus [6]) [mg/kg] | inhibition in vivo at 100 mg/kg (Mus musculus [7]) [%] | Ratio (Mus musculus [8]) | ED50 (Mus musculus [9]) [mg/kg] | inhibition in vivo at 20 mg/kg (Rattus norvegicus [10]) [%]
NC(=O)/C=C1\CCc2c(F)cccc21 | 68 | 13 | 63 | 34 | 40 | > 100 |  |  |  | 
CCNC(=O)/C=C1\CCc2c(F)cc(F)cc21 | 63 |  |  |  |  |  | 67 |  |  | 
O=C(/C=C1\CCc2cc(F)ccc21)NC1CC1 |  |  | 100 |  |  | 81 |  | 2.4 | 193 | 
NC(=O)CC1CCc2c(F)cc(F)cc21 (centres undefined) |  |  | 50 |  |  |  |  |  |  | 11
Cc1cccc2c1CC/C2=C\C(=O)NC1CC1 |  |  | 100 | 7 | 15 | 40 |  | 1.6 | 64 | 
NC(=O)/C=C1\CCc2ccc(Br)cc21 |  |  |  | 21 | 38 | 96 | 100 |  |  | 
NC(=O)/C=C1\CCc2c(Cl)cccc21 | 29 |  |  | 58 | 35 |  | 67 |  |  | 
Cc1cccc2c1/C(=C/C(=O)NC1CC1)CC2 |  |  |  |  |  |  | 17 |  |  | 24
CCNC(=O)/C=C1\CCc2ccc(F)cc21 | 40 |  |  | 63 | 45 | 70 | 100 | 1.9 | 136 | 
CCCNC(=O)/C=C1\CCc2ccc(F)cc21 | 11 |  |  | 36 | 0 | > 100 | 100 |  |  | 
O=C(/C=C1\CCc2cc(F)cc(F)c21)NC1CC1 | 13 |  |  |  |  | 69 | 100 | 1.4 | 81 | 
O=C(/C=C1\CCc2ccc(F)cc21)NC1CCC1 |  |  | 100 | 0 | 4 | > 100 |  |  |  | 17
O=C(/C=C1\CCc2ccc(F)cc21)NC1CC1 |  |  |  | 7 | 5 | 66 | 100 | 0.9 | 62 | 
NC(=O)/C=C1/CCc2ccc(F)cc21 |  |  |  |  |  | 64 | 100 | 1.4 | 92 | 24
CNC(=O)/C=C1\CCc2cc(F)cc(F)c21 |  |  |  |  |  |  | 33 |  |  | 33
Cc1cccc2c1/C(=C/C(N)=O)CC2 |  |  |  |  |  | 82 | 100 | 0.7 | 56 | 12
O=C(/C=C1\CCc2c(F)ccc(F)c21)NC1CC1 | 2 |  |  |  |  | 59 | 100 | 0.03 | 2 | 
O=C(/C=C1\CCc2cc(F)c(F)cc21)NC1CC1 |  |  |  | 48 | 30 |  | 50 |  |  | 
CON(C)C(=O)/C=C1\CCc2ccc(F)cc21 |  |  |  | 14 | 6 |  | 17 |  |  | 
O=C(/C=C1\CCc2ccc(Br)cc21)NC1CC1 |  |  |  | 4 | 29 |  | 33 |  |  | 
O=C(/C=C1\CCc2ccc(F)cc21)N1CCCC1 | 10 |  |  | 18 | 10 |  | 33 |  |  | 
CNC(=O)/C=C1\CCc2cc(Cl)ccc21 | 25 |  |  | 44 | 40 |  | 50 |  |  | 
O=C(/C=C1\CCc2ccc(F)cc21)NCC1CC1 |  |  |  | 21 | 0 |  | 50 |  |  | 
CC(C)NC(=O)/C=C1\CCc2c(F)cc(F)cc21 |  |  |  |  |  | 50 | 100 | 1.9 | 76 | 
